Activity calls are given as the source filed them. The rule behind the calls is not given here.

This passage reports Activity and half-life results from ChEMBL document CHEMBL1138284, “Malaria causal prophylactic activity of imidazolidinedione derivatives” (J Med Chem, 2007).

Data set [1] has as its system Plasmodium yoelii. Nature of the data set: Protection against Plasmodium yoelii sporozoite infected mice (Mus musculus) as minimal active peroral dose. The class given is functional. Put shortly: (§1)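 Mice challenged with Plasmodium yoelii sporozoites received a single oral dose of the test compound. Protection was scored at day 6 as the number of parasite-free mice out of 5 per dose group. The minimum active dose was taken as the lowest dose giving activity.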

Data set [2] can be described thus: Half life in iv dosed rat plasma. The class given is ADME, organism-based.
Data set [3] has as its system Plasmodium yoelii. Nature of the data set: Protection against Plasmodium yoelii sporozoite infected mice (Mus musculus) at 160 mg/kg peroral dose. The arrangement: dose 160 mg/kg. The class given is functional, organism-based. Put shortly: as §1
The nature of data set [4]: Metabolic stability assessed as half life in human liver microsomes. In general terms: Liver microsomes are a subcellular fraction often used to study metabolism.
Another data set has as its system Plasmodium cynomolgi. As to the kind of experiment: Prophylactic parasite potency against Plasmodium cynomolgi sporozoite challenged rhesus monkey at 30 mg/kg/day Intramuscular dose for 3 days. The class given is functional. The method in brief:
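Rhesus monkeys were inoculated with P. cynomolgi sporozoites and given 30 mg/kg IM once daily for 3 days, starting the day before inoculation; two monkeys per group, with untreated controls. Blood smears were taken daily from day 6 for 21 days, then 3×/week for 4 weeks, then 2×/week to 100 days after the last dose. Patency was the first smear-positive day.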

Data set [5] is described as follows: Metabolic stability assessed as half life in mouse liver microsomes.
The subject of data set [6] is Plasmodium yoelii. Nature of the data set: Protection against Plasmodium yoelii sporozoite infection in mice (Mus musculus) at 10 mg/kg peroral dose. The arrangement: dose 10 mg/kg. The class given is functional, organism-based. The method in brief: as §1
The test system of data set [7] is Plasmodium yoelii. As to the kind of experiment: Protection against Plasmodium yoelii sporozoite infected mice (Mus musculus) at 40 mg/kg peroral dose. The class given is functional, organism-based. The arrangement: dose 40 mg/kg. The method in brief: as §1
For data set [8], the system named is Plasmodium yoelii. As to the kind of experiment: Protection against Plasmodium yoelii sporozoite infected mice (Mus musculus) as minimal active perorally daily dose over 3 days. The class given is functional. The method in brief: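 Mice were challenged with P. yoelii sporozoites and dosed orally once daily for 3 consecutive days (days −1, 0, +1), starting the day before challenge. Protection was scored at day 6 as protected mice out of 5 per dose. The minimum active dose was taken from the dose series.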

Data set [9] relates to Plasmodium falciparum. As to the kind of experiment: Antimalarial activity against pyrimethamine-sensitive Plasmodium falciparum D6. The class given is functional, organism-based.
Data set [10] concerns Plasmodium falciparum. Nature of the data set: Antimalarial activity against pyrimethamine-resistant Plasmodium falciparum W2. The class given is functional, organism-based.
In the next data set the test system is Plasmodium berghei. As to the kind of experiment: Antimalarial activity against Plasmodium berghei infected mice (Mus musculus). The class given is functional, organism-based.
Data set [11] concerns Plasmodium yoelii. As to the kind of experiment: Protection against Plasmodium yoelii sporozoite infected mice (Mus musculus) at 120 mg/kg peroral dose. The arrangement: dose 120 mg/kg. The class given is functional, organism-based.
Data set [12] relates to Plasmodium yoelii. As to the kind of experiment: Protection against Plasmodium yoelii sporozoite infected mice (Mus musculus) at 480 mg/kg peroral dose. The class given is functional, organism-based. Details: dose 480 mg/kg.

For the compound `CCC(CC)C(=O)N/C(=N\C1=NC(=O)C(=O)N1c1ccc(Cl)c(Cl)c1)NC(C)C`, the values for the Activity in the data set on Plasmodium yoelii [1] and in the data set on Plasmodium cynomolgi were below 10 mg/kg and 15 days, respectively. Also, the half-life in data set [2], in data set [4] (liver microsomes) and in data set [5] (liver microsomes) was below 10 min each time. Further, the result in the data set with Plasmodium yoelii [3] was Active.

`CCCC(=O)N/C(=N\C1=NC(=O)C(=O)N1c1ccc(Cl)c(Cl)c1)NC(C)C`: the outcome with Plasmodium yoelii [6], with Plasmodium yoelii [3] and in the data set with Plasmodium yoelii [7] was Active. In addition, the Activity in the data set with Plasmodium yoelii [1] is below 10 mg/kg. In addition, the half-life in data set [4] (liver microsomes) and in data set [5] (liver microsomes) was below 10 min each time.

With `CCC(CC)C(=O)N/C(=N/C1=NC(=O)C(=O)N1C(C)C)Nc1ccc(Cl)c(Cl)c1`, the Activity is above 160 mg/kg in the data set on Plasmodium yoelii [1], 7.5 mg/kg with Plasmodium yoelii [8] and 17 days with Plasmodium cynomolgi. Further, the half-life in [4] (liver microsomes) and in data set [5] (liver microsomes) was above 60 min each time.

For `CC(C)N/C(=N/C1=NC(=O)C(=O)N1c1ccc(Cl)c(Cl)c1)NC(=O)C(C)C`, the Activity in the data set with Plasmodium yoelii [1] is below 10 mg/kg. Further, the result with Plasmodium yoelii [3] and in the data set on Plasmodium yoelii [7] was Active. Besides, the half-life in [4] (liver microsomes) and in data set [5] (liver microsomes) was below 10 min in each case.

Regarding `CC(C)N1C(=O)C(=O)N=C1N/C(=N\C(=O)OC(C)(C)C)Nc1ccc(Cl)c(Cl)c1`, the Activity in the data set with Plasmodium cynomolgi was 68 days.

Regarding `CC(C)C(=O)N/C(=N/C1=NC(=O)C(=O)N1C(C)C)Nc1ccc(Cl)c(Cl)c1`, the Activity with Plasmodium yoelii [1] is above 160 mg/kg; in the data set with Plasmodium yoelii [8], below 30 mg/kg.

Consider `CC(C)Nc1nc(Nc2ccc(Cl)c(Cl)c2)nc(C(C)C)n1`, for which the result in the data set on Plasmodium falciparum [9], with Plasmodium falciparum [10] and in the data set on Plasmodium berghei was inactive.

Take `CC(C)N1C(=O)C(=O)N=C1/N=C(/NC(=O)C(C)(C)C)Nc1ccc(Cl)c(Cl)c1`: the Activity with Plasmodium yoelii [1] is above 160 mg/kg; with Plasmodium yoelii [8], above 480 mg/kg; in the data set on Plasmodium cynomolgi, 40 days. Also, the outcome in the data set with Plasmodium yoelii [11] and with Plasmodium yoelii [12] was inactive. Besides, the half-life in data set [4] (microsomes) and in [5] (microsomes) was above 60 min throughout.

As for `CCCc1nc(Nc2ccc(Cl)c(Cl)c2)nc(NC(C)C)n1`, the result in the data set with Plasmodium falciparum [9], in the data set on Plasmodium falciparum [10] and with Plasmodium berghei was inactive.

Regarding `CCC(CC)c1nc(Nc2ccc(Cl)c(Cl)c2)nc(NC(C)C)n1`, the half-life in data set [4] (liver microsomes) and in [5] (liver microsomes) was above 60 min each time. The outcome with Plasmodium falciparum [9], with Plasmodium falciparum [10] and with Plasmodium berghei was inactive.
